The source made the active and inactive calls. The rule behind the calls is not given here.
Columns and labels:
[1] = Oral bioavailability in rat; assay type: ADME, organism-based; conditions: in vivo
[2] = Bioavailability in rat at 10 umol/kg, ip; assay type: ADME, organism-based; conditions: in vivo
P2X purinoceptor 7 [3] = target: T1, P2X purinoceptor 7 (Homo sapiens, UniProt Q99572); experiment: Antagonist activity at human cloned P2X7 receptor expressed in HEK293 cells assessed as inhibition of calcium flux by FLIPR assay; assay type: functional, cell-based
T1 sequence (Q99572 whole entry): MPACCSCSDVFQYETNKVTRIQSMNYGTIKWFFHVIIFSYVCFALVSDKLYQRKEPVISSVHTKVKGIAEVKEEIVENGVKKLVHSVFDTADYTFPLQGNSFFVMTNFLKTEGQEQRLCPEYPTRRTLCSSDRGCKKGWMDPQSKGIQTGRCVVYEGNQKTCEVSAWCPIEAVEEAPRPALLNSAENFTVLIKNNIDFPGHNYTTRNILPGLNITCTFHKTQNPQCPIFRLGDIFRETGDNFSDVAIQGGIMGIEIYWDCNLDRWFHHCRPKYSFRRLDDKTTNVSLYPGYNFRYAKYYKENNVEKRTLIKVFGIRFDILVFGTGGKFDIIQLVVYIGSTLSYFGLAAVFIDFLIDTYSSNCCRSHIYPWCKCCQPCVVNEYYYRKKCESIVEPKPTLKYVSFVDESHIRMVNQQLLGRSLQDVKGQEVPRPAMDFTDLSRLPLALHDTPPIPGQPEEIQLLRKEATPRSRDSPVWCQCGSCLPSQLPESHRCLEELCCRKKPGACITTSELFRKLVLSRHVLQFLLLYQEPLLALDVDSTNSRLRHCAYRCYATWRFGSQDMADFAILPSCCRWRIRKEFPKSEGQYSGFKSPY
Summary of the method: (§1)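 Calcium influx read on a fluorometric imaging plate reader with Fluo-4 as the calcium-sensing dye. The P2X7 agonist was benzoylbenzoic ATP (BzATP). pIC50 values are the mean of two experiments unless otherwise indicated; some values are the mean of more than two experiments, with standard deviation shown.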

P2X purinoceptor 7 [4] = target: T2, P2X purinoceptor 7 (Rattus norvegicus, UniProt Q64663); experiment: Antagonist activity at rat cloned P2X7 receptor expressed in HEK293 cells assessed as inhibition of calcium flux by FLIPR assay; assay type: functional, cell-based; summary of the method: as §1
T2 sequence (Q64663 whole entry): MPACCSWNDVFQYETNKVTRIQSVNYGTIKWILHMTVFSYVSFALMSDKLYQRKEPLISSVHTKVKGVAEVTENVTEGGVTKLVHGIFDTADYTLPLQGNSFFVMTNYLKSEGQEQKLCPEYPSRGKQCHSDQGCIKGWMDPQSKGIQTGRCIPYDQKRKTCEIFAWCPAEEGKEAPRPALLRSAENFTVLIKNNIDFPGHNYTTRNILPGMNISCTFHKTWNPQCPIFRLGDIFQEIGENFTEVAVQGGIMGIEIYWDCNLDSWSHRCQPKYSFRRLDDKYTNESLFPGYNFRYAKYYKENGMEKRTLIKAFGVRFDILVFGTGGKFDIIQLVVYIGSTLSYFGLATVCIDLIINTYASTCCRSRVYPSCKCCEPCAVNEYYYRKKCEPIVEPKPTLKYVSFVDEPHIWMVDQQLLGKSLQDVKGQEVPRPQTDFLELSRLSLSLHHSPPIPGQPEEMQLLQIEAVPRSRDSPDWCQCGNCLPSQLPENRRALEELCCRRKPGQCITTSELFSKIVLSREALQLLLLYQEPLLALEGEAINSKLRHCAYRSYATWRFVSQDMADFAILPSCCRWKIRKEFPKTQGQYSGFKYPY

Rattus norvegicus [5] = experiment: Antinociceptive activity in ip dosed rat L5-L6 spinal nerve ligation model of neuropathic pain assessed as reduction in tactile allodynia; assay type: functional; design: Activity: scale not given: the % may be the effect or the level left; conditions: for ED50: Rattus norvegicus, Spinal nerve, ip
Summary of the method: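 Intraperitoneal dosing in rats with L5-L6 spinal nerve ligation (Chung model). Tactile allodynia was measured by von Frey testing. ED50 in µmol/kg and maximum efficacy (%) are the mean of six animals.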

[6] = Selectivity for P2X7 receptor over potassium channel
[7] = target: T3, P2X purinoceptor 3 (Homo sapiens) (UniProt P56373); experiment: Activity at P2X3 receptor up to 10 uM
T3 sequence (whole entry): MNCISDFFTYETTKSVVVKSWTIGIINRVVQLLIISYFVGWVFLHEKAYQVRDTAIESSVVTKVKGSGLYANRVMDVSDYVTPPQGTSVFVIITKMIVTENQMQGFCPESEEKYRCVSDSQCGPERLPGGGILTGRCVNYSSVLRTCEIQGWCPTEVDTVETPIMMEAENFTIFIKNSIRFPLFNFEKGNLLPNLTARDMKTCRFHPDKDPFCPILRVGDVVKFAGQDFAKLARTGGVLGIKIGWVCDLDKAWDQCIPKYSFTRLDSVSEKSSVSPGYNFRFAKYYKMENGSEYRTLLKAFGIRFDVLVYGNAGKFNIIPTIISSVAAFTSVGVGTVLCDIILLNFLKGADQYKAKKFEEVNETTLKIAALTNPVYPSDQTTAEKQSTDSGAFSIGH

[8] = target: P2Y purinoceptor 2 (Homo sapiens) (UniProt P41231); experiment: Activity at P2Y2 receptor up to 10 uM
Rattus norvegicus [9] = experiment: Antiallodynic activity in rat L5-L6 spinal nerve ligation model of neuropathic pain assessed as inhibition of mechanical allodynia at 100 umol/kg, po single administration; assay type: functional; design: scale not given: the % may be the effect or the level left
Summary of the method: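 Chung-model rats (L5-L6 spinal nerve ligation) were given a single oral dose, with 5% DMSO/PEG as vehicle. Mechanical allodynia was read by von Frey testing and expressed as % effect ± SEM, N = 6 per group, compared with vehicle.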

Rattus norvegicus [10] = experiment: Antiallodynic activity in rat L5-L6 spinal nerve ligation model of neuropathic pain assessed as inhibition of mechanical allodynia at 100 umol/kg, po administered twice daily for 4 days once on day 5; assay type: functional; design: scale not given: the % may be the effect or the level left
Summary of the method: (§2)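 Rats with L5-L6 spinal nerve ligation (Chung model) received vehicle (5% DMSO/PEG) or compound at 100 µmol/kg orally twice a day for four days. On day 5, vehicle or compound was given orally 1 h before von Frey testing for mechanical allodynia. Results are % effect ± SEM, N = 6 per group, with P vs the respective vehicle group.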

[11] = target: T4, P2X purinoceptor 4 (Homo sapiens) (UniProt Q99571); experiment: Activity at P2X4 receptor up to 10 uM
T4 sequence (whole entry): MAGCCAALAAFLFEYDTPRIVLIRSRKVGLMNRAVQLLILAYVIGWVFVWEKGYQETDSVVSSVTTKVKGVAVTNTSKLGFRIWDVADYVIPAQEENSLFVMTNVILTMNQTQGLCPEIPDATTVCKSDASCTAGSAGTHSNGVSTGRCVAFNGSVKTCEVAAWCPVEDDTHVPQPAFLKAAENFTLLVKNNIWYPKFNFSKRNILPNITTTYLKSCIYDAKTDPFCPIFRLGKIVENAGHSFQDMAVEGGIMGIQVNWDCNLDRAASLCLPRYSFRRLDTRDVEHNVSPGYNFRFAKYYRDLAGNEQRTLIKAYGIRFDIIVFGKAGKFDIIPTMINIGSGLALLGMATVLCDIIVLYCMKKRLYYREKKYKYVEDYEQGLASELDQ

Rattus norvegicus [12] = experiment: Antiallodynic activity in rat L5-L6 spinal nerve ligation model of neuropathic pain assessed as inhibition of mechanical allodynia after chronic administration of vehicle twice daily for 4 days followed by acute dose of 100 umol/kg, po on day 5; assay type: functional; design: scale not given: the % may be the effect or the level left; summary of the method: as §2

P2Y purinoceptor 2 (Homo sapiens), sequence (P41231 whole entry): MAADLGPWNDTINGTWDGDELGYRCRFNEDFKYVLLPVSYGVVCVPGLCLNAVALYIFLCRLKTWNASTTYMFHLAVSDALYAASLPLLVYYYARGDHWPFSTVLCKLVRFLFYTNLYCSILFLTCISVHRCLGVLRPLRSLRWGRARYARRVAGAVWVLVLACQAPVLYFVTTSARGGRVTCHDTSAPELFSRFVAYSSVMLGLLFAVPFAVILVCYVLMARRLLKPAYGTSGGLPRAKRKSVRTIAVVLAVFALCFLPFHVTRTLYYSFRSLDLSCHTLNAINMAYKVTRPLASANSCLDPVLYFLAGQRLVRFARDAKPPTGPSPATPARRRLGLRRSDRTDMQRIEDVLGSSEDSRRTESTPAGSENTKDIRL

SMILES	bioavailability [2] [%]	IC50 (P2X purinoceptor 7 [3]) [nM]	IC50 (P2X purinoceptor 7 [4]) [nM]	Activity (Rattus norvegicus [5]) [%]	ED50 (Rattus norvegicus [5]) [µmol/kg]	Activity [7]	Activity [8]	Activity [11]	further results
Cc1ncccc1NC(=NC(NC(=O)Cc1ccc(Cl)cc1)C(C)(C)C)NC#N (configuration not stated)	54	31.6	39.8						bioavailability [1]: 36%
CC(C)(C)C(NC(=O)Cc1ccc(Cl)cc1)N/C(=N/C#N)Nc1cccc2ncccc12 (configuration not stated)	66	10	6.31	68	55				
CC(Cl)(Cl)C(NC(=O)c1ccc(Cl)cc1)N/C(=N/C#N)Nc1cccnc1Cl (configuration not stated)									Selectivity ratio [6]: 100
Cc1ncccc1N/C(=N\C#N)NC(NC(=O)Cc1ccc(Cl)cc1)C(C)(C)C (configuration not stated)				82	38	inactive	inactive	inactive	Activity (Rattus norvegicus [9]): 45%; Activity (Rattus norvegicus [10]): 61%; Activity (Rattus norvegicus [12]): 44%
COc1ccc(CC(=O)NC(NC(=NC#N)Nc2ccccc2C)C(C)(C)C)cc1OC (stereo in doubt; 13)	90	126	12.6						
COc1ccc(CC(=O)NC(N/C(=N/C#N)Nc2cc(C)ccc2C)C(C)(C)C)cc1OC (configuration not stated)						inactive	inactive	inactive	
Cc1ncccc1N/C(=N\C#N)NC(NC(=O)Cc1ccc(F)cc1)C(C)(C)C (configuration not stated)	52	100	398	0	> 300				
COc1ccc(CC(=O)NC(N/C(=N/C#N)Nc2cccc3ncccc23)C(C)(C)C)cc1OC (configuration not stated)	79	39.8		65	41	inactive	inactive	inactive	
COc1ncccc1N/C(=N\C#N)NC(NC(=O)c1ccc(Cl)cc1)C(C)(Cl)Cl (configuration not stated)									Selectivity ratio [6]: 100
COc1ccc(CC(=O)NC(N/C(=N/C#N)Nc2ccccc2C)C(C)(C)C)cc1OC (stereo in doubt; 13)				59	77	inactive	inactive	inactive	

Reference: ChEMBL document CHEMBL1138502, “Discovery and biological evaluation of novel cyanoguanidine P2X(7) antagonists with analgesic activity in a rat model of neuropathic pain” (J Med Chem, 2009)
